Screening data: PubChem, Broad Institute
SR-BI uptake up = SR-BI HDL lipid transfer activation; CHO ldlA[mSR-BI] cells, DiI-HDL uptake fluorescence, 3 h; 100 = double the neutral-control signal; AID 504775; activation, % at 12.5 µM; hit rate 0.096% among 320,000;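 active means mean replicate activation of at least 60% and every replicate at or above 60%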;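 further: 0% = median plate neutral-control signal and 100% = twice that signal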
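System: LDL receptor-deficient CHO ldlA cells overexpressing murine SR-BI | Timing: 3 h uptake period with compound, 37 °C | Medium: HEPES-buffered (25 mM, pH 7.4) F12 plus 0.5% BSA | Dosing: Single-point compound dose | Signal: Bottom-read fluorescence, 550/595 nm | Read-out: Retained DiI signal reflecting DiI-HDL uptake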
dFosB act = activators of mouse delta FosB homodimer. P13346. purified delta FosB, TAMRA-CDK5 oligo fluorescence polarization; percent of positive-control signal above neutral wells. activation, % at 25 µM. hit rate 0.99% among 340,000;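 active means mean activation above about 17%, with every replicate also reaching it, limit read from the data, passing the limit was not always enough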
SR-BI HDL uptake = inhibitors of mouse SR-BI mediated HDL lipid uptake | ldlA[mSR-BI] CHO cells, DiI-HDL uptake fluorescence, 3 h | AID 488896 | hit rate 0.96% among 320,000 | Q61009 | inhibition, % at 12.5 µM;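 active means mean replicate inhibition of at least 70% and a set share of replicates each scoring 70 or more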;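 further: 0% = median of neutral control wells and 100% = median of positive control wells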
CDK5 p35 inh = CDK5/p35 (human) kinase inhibition; inhibition, % at 10 µM; hit rate 0.01% among 330,000; Recombinant CDK5/p35, ADP-Glo luminescence, 60 min; Q00535+Q15078;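 active means highest replicate inhibition of at least 50% and at least 75% of replicates reaching 50%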;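 further: plate controls were DMSO neutral control for no effect and GW8510 at 10 µM for full effect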
The depositor's hits bear a star. Only some compounds are listed: those with a hit (about 2% of all), similar ones and a draw of the others.

CC(C)NC1CCC(Nc2ccnc3cc(Cl)ccc23)CC1 (stereo not drawn) was read as SR-BI uptake up 12, dFosB act 17*, SR-BI HDL uptake -12 and CDK5 p35 inh 1.
Screening COc1ccc2c(=O)c3c(=O)n(-c4ccccc4)c(-c4ccc(C)cc4)nc3oc2c1 returned SR-BI uptake up -92, dFosB act -15, SR-BI HDL uptake 92* and CDK5 p35 inh 0.
Screening O=C(O[C@@H](C(=O)O)[C@@H](OC(=O)c1ccccc1)C(=O)O)c1ccccc1 returned SR-BI uptake up 11, dFosB act 0, SR-BI HDL uptake -11 and CDK5 p35 inh -1.
Screening CC(=O)Nc1cccc(OCC(=O)Nc2sccc2C(N)=O)c1 returned dFosB act -15 and CDK5 p35 inh 1.
COc1ccc(/C=C/C(=O)NCC(=O)N/N=C/c2cc(Br)ccc2OC)cc1 was read as SR-BI uptake up -78, dFosB act 3, SR-BI HDL uptake 78* and CDK5 p35 inh -3.
Screening CCC1CCC(C(=O)NC(C(=O)NCCc2ccc(S(N)(=O)=O)cc2)C(C)C)CC1 (stereo not drawn) returned SR-BI uptake up -8, dFosB act 73*, SR-BI HDL uptake 8 and CDK5 p35 inh -1.
`CCC(=O)Nc1ccc(C(=O)NNC(=O)c2cccc(C)c2)cc1` gave SR-BI uptake up -4, dFosB act -7, SR-BI HDL uptake 4 and CDK5 p35 inh 1.
Screening CC(=O)c1c(C)[nH]c(C(=O)OCc2cccc(Cl)c2)c1C returned SR-BI uptake up -71, dFosB act -24, SR-BI HDL uptake 71* and CDK5 p35 inh 1.
O=C(CCN1C(=O)[C@@H]2Cc3ccccc3CN2C1=O)N[C@H](Cc1ccccc1)C(=O)O was read as SR-BI uptake up 16, dFosB act -11, SR-BI HDL uptake -16 and CDK5 p35 inh -2.
For Cc1nc2ccccn2c1C(=O)NNC(=O)Nc1cccc(C(F)(F)F)c1 the results were SR-BI uptake up 18, dFosB act -2, SR-BI HDL uptake -18 and CDK5 p35 inh -2.
CCN(CCCNC(=O)CCCOc1cc(=O)n(C)c2ccccc12)Cc1ccccc1 was read as SR-BI uptake up -15, dFosB act -8, SR-BI HDL uptake 15 and CDK5 p35 inh 0.
Screening Cc1cc(NS(=O)(=O)c2cn(C)nc2C)no1 returned SR-BI uptake up 7, dFosB act 3, SR-BI HDL uptake -7 and CDK5 p35 inh -2.
`O=c1[nH]c(N/N=C/c2ccccc2)nc2ccccc12` gave SR-BI uptake up 36, dFosB act -13, SR-BI HDL uptake -36 and CDK5 p35 inh 0.
`COc1ccc(C23CC4CC(CC(C4)C2)C3)cc1C(=O)NCCN(C)C` gave SR-BI uptake up 38, dFosB act 11, SR-BI HDL uptake -38 and CDK5 p35 inh -1.
For COc1cccc(/C=N/NC(=O)c2nc(-c3ccccc3)cc(-c3ccccc3)n2)c1O the results were SR-BI uptake up -106, dFosB act 1, SR-BI HDL uptake 106* and CDK5 p35 inh -1.
`CCNc1ccc(C(=O)OCC)cc1NC(=O)c1cccc(N(C)C)c1` gave SR-BI uptake up -86, dFosB act -3, SR-BI HDL uptake 86* and CDK5 p35 inh 5.
For COc1ccc(NS(=O)(=O)c2cccc(C(=O)N/N=C/c3ccccc3OC)c2)cc1 the results were SR-BI uptake up -82, dFosB act 6, SR-BI HDL uptake 82* and CDK5 p35 inh 0.
Screening O=C(N1CCOCC1)N1CCN(S(=O)(=O)c2cccc([N+](=O)[O-])c2)CC1 returned SR-BI uptake up 10, dFosB act 2, SR-BI HDL uptake -10 and CDK5 p35 inh -1.
`Nc1nc(-c2ccccc2)c(N=Nc2ccccc2Cl)s1` gave SR-BI uptake up -88, dFosB act 6, SR-BI HDL uptake 88* and CDK5 p35 inh 3.
For O=C(N/N=C\c1cc([N+](=O)[O-])ccc1N1CCCC1)c1ccccn1 the results were SR-BI uptake up -73, dFosB act -4, SR-BI HDL uptake 73* and CDK5 p35 inh -1.
CC(=O)c1ccc(S(=O)(=O)Nc2ccc(-n3cnnn3)cc2)cc1 was read as SR-BI uptake up 1, dFosB act -6, SR-BI HDL uptake -1 and CDK5 p35 inh -2.
For COc1cccc(/C=N/NC(=O)c2ccc(N(C)S(=O)(=O)c3ccccc3)cc2)c1OC the results were SR-BI uptake up -83, dFosB act -3, SR-BI HDL uptake 83* and CDK5 p35 inh 1.
